NR2E3 ag-1 = activates human photoreceptor nuclear receptor NR2E3. inhibition of corepressor binding, % at 4.78 µM. AID 2300. GST-NR2E3/biotin-RetCOR TR-FRET, 1536-well. 0.12% of 320,000 active;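 active = percent inhibition above the cutoff of mean plus 3 SD of all tested compounds, set per screening campaign, cut at about 20% in these data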
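system = GST-tagged NR2E3 plus biotinylated RetCOR corepressor | input = 1.35 nM GST-NR2E3 | also added = 7 nM biotin-RetCOR | schedule = 5 h incubation at 4 °C | measured by = TR-FRET with europium anti-GST and streptavidin-D2, 340 nm excitation | read-out = percent loss of FRET ratio relative to control wells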
NR2E3 ag-2 = human photoreceptor-specific nuclear receptor agonism; AID 602229; 0.35% of 360,000 active; inhibition of corepressor binding, % at 3.98 µM; CHO-S Gal4-NCOR/VP16-NR2E3 two-hybrid, luciferase; Q9Y5X4;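 active = inhibition above the mean of all tested compounds plus 3 SD, cut at about 70% in these data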;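 also: higher means lower luciferase signal from less NR2E3 corepressor binding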
PG9 Ab binder = binds the HIV-1 gp120 antibody PG9 | inhibition, % at 6.7 µM | TR-FRET gp120-PG9 antibody binding | AID 624416 | 0.43% of 360,000 active; in the data active = inhibition above about 8.5%
Rev-erbA mod = modulators of human Rev-erb alpha DNA binding; P20393; Rev-erbα–FITC-DNA binding, fluorescence polarization, 90 min; activity, % at 10 µM; 0.79% of 370,000 active; AID 1259318;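 active = activity above about 14%, limit read from the data; passing the limit was not always enough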
Target sequence (P20393 whole entry, looked up): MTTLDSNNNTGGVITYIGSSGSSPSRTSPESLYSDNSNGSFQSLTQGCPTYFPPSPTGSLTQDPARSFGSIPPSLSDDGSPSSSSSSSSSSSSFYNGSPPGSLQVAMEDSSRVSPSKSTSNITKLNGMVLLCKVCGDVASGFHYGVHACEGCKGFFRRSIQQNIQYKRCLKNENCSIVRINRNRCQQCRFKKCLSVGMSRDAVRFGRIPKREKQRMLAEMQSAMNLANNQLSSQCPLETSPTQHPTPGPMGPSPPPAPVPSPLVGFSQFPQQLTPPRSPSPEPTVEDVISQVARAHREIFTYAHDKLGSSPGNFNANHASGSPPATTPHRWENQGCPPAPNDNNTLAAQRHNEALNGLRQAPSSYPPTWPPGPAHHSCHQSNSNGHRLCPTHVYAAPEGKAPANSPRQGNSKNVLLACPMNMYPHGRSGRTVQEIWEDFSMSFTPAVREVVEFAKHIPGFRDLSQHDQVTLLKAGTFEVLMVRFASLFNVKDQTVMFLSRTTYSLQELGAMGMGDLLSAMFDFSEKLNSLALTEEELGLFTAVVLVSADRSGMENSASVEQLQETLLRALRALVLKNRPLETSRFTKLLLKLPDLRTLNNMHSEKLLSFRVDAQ
Rev-erbA confirm = Rev-erb alpha (human) modulation, hit confirmation. shares compounds with Rev-erbA mod. Rev-erb alpha FITC-DNA binding, fluorescence polarization, 90 min. activation, % at 25 µM. 61% of 3,000 active. AID 1259319;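 active = activation at or above a set limit, or at least 3 SD above the negative control mean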
RORg DNA counter = counter-screen for Rev-erb alpha modulators: RORgamma DNA binding; shares compounds with Rev-erbA mod; purified RORgamma protein-FITC-DNA binding, fluorescence polarization; IC50, µM; 8% of 910 active; AID 1259320;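 active = Compounds whose fitted half-maximal concentration for disrupting protein-DNA binding is below 10 micromolar; the record names Rev-erb in its text, so the target is in doubt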
Large screens that a line does not name were inactive (follow-up assays come after a bar, where shown). Most compounds without a hit are left out; they make up all but 1.5% or so of the library.

COC(=O)[C@]12C[C@H](CC(=O)N3CCCCC3)C(=O)N(Cc3ccc4c(c3)OCO4)C1=C[C@H](C(C)C)O[C@@H]2C1CC1	none (no result: NR2E3 ag-1, NR2E3 ag-2, PG9 Ab binder)
O=C1NC(Cc2ccccc2)c2nc3ccc(Cl)cc3c(=O)n2-c2cc3ccccc3cc21 (stereo not given)	Rev-erbA mod 21.5 (no result: NR2E3 ag-1) | Rev-erbA confirm inactive
COC(=O)c1ccsc1NC(=O)c1ccc(Cl)s1	Rev-erbA mod 20 | Rev-erbA confirm inactive
CCOc1cccc2sc(=NC(=O)c3ccc(S(=O)(=O)N4CCOCC4)cc3)n(C)c12	Rev-erbA mod 30 | Rev-erbA confirm inactive
O=S(=O)(c1ccc(Br)cc1)N1CCN(c2cc(-c3ccccc3)nc3ncnn23)CC1	Rev-erbA mod 30 (no result: PG9 Ab binder) | Rev-erbA confirm 26
CO[C@@]12[C@@H]3N[C@H]3CN1C1=C(C(=O)C(N)=C(C)C1=O)[C@@H]2COC(N)=O	none (no result: NR2E3 ag-1, NR2E3 ag-2, PG9 Ab binder)
C[C@H](NS(=O)(=O)c1ccc([N+](=O)[O-])cc1)C(=O)NCCNC(=O)[C@@H](C)NS(=O)(=O)c1ccc([N+](=O)[O-])cc1	none (no result: NR2E3 ag-1, NR2E3 ag-2, PG9 Ab binder)
CCc1c(C)nc(SCC(=O)c2cccs2)c(C#N)c1C	none
CCCn1c(NC(=O)c2ccc(Br)cc2)nc2ccccc21	Rev-erbA mod 32 | Rev-erbA confirm 22
CC1CCCCC1N(C(=O)c1cc(C2CC2)on1)C1CCCCCC1 (stereo not given)	none (no result: NR2E3 ag-1, NR2E3 ag-2, PG9 Ab binder)
O=S(=O)(c1ccc(Cl)cc1)N1CCN(c2nc(-c3cccs3)nc3ccccc23)CC1	Rev-erbA mod 29.4 (no result: NR2E3 ag-1) | Rev-erbA confirm inactive
C=CC[C@H]1c2ccccc2[C@H]2N3N=Cc4ccccc4[C@H]3[C@H](CCc3ccccc3)C(=O)N2N1C(=O)c1ccccc1	none (no result: NR2E3 ag-1, NR2E3 ag-2, PG9 Ab binder)
COc1cc(/C=C2\SC(=O)N(CCNC(=O)c3sc4cc(F)ccc4c3Cl)C2=O)cc(OC)c1OC	Rev-erbA mod 72 | Rev-erbA confirm 32 | RORg DNA counter inactive
Cc1ccc(-n2nc3ccc(NC(=O)c4ccco4)cc3n2)cc1	none
COc1ccc(-c2csc3nc[nH]c(=O)c23)cc1OC	none
CCCCCNC(=O)c1ccc2c(=O)n(CCCOCC)c(=S)[nH]c2c1	none
COc1cccc(N2CCN(c3ccc4nnc(CCC(=O)Nc5cccc(C(C)=O)c5)n4n3)CC2)c1	Rev-erbA mod 27.0 | Rev-erbA confirm inactive
COc1cccc(-c2nc(-c3ccc(NC(=O)Cc4ccccc4OC)cc3)no2)c1	none (no result: NR2E3 ag-1, PG9 Ab binder, Rev-erbA mod)
NC1CCCCC1N=Cc1c(O)n(CCc2ccc(F)cc2)c(=O)[nH]c1=O (stereo not given)	none (no result: NR2E3 ag-1)
C=CCSc1nc(-c2ccccc2)c2cc(Cl)ccc2n1	none
Cc1cc2cc3c(=O)[nH]c(=O)[nH]c3nc2cc1C	Rev-erbA mod 33.1 (no result: NR2E3 ag-2) | Rev-erbA confirm 40.6 | RORg DNA counter inactive
O=C1c2ccccc2C(Nc2ccc(S(=O)(=O)N3CCCCC3)cc2)N1c1ccccn1 (stereo not given)	Rev-erbA mod 25 | Rev-erbA confirm 21
C[C@@H](O)[C@H]1C(=O)N2C(C(=O)O)=C(SC3Cn4cnc[n+]4C3)[C@H](C)[C@H]12 (stereo not given in full)	none (no result: NR2E3 ag-1, NR2E3 ag-2, PG9 Ab binder)
COC(=O)C1CN(Cc2cn(Cc3ccccc3)nn2)CCS(=O)(=O)N1Cc1ccc(Cl)cc1 (stereo not given)	none (no result: NR2E3 ag-1, NR2E3 ag-2, PG9 Ab binder)
NC(=O)c1c(NC(=O)CSc2nc3c(c(C(F)(F)F)n2)CCc2ccccc2-3)sc2c1CCCC2	none (no result: PG9 Ab binder)
CCC[C@H]1[C@@H](OC(=O)Oc2ccc([N+](=O)[O-])cc2)CC[C@@]23CCCN2C(=O)CCC[C@@H]13	none (no result: NR2E3 ag-1, NR2E3 ag-2, PG9 Ab binder)
COC(=O)[C@]12C[C@H](CC(=O)NCc3ccc(C)o3)C(=O)N(CCc3ccc(OC)c(OC)c3)C1=C[C@H](COCc1ccccc1)O[C@@H]2C	none (no result: NR2E3 ag-1, NR2E3 ag-2, PG9 Ab binder)
COc1ccc(-c2ccc(-c3noc(-c4ccccc4C)n3)c(OC)n2)cc1	Rev-erbA mod 40.0 | Rev-erbA confirm inactive
COc1ccc(/C(O)=C2/C(=O)C(=O)N(c3ccccn3)C2c2ccc(OC)cc2)cc1 (stereo not given)	none (no result: NR2E3 ag-1)
COc1cccc(-c2nc(CS(=O)(=O)CC(=O)NCCCc3ccccc3)c(C)o2)c1	Rev-erbA mod 60 | Rev-erbA confirm 37 | RORg DNA counter inactive
CSc1nc(N)c(C(=O)NC2CCCCC2)s1	Rev-erbA mod 23 | Rev-erbA confirm inactive
Fc1ccc(-c2nc3c(Cl)cc(C(F)(F)F)cn3c2Cl)cc1	Rev-erbA mod 35 | Rev-erbA confirm 19
CCN1C(=O)/C(=C\N2CCN(c3ccc(F)cc3)CC2)SC1=S	Rev-erbA mod 212.7 | Rev-erbA confirm 250.9 | RORg DNA counter inactive
O=C(Nc1cccnc1Cl)c1cc2c(s1)-c1ccccc1OC2	none
COC(=O)c1ccc(Cn2ccc3ccc(-c4ccc5ccn(C(=O)c6ccccc6C)c5c4)cc32)cc1	Rev-erbA mod 30.2 (no result: NR2E3 ag-1, NR2E3 ag-2, PG9 Ab binder) | Rev-erbA confirm 42.1 | RORg DNA counter inactive
CSc1ccc(SC2CN(Cc3ccc(C)cc3)S(=O)(=O)C2)cc1 (stereo not given)	Rev-erbA mod 25 (no result: NR2E3 ag-1, NR2E3 ag-2) | Rev-erbA confirm 28 | RORg DNA counter inactive
COc1cc(C2C(C(=O)c3ccco3)=C(O)C(=O)N2CCc2ccccc2)ccc1O (stereo not given)	none
CN(C)CCCN1C(=O)c2cccc3c(Br)ccc(c23)C1=O	none
CC(C)(C)OC(=O)n1cc(-c2ccccc2)c2c(-c3ccccc3)c(O)ccc21	none (no result: NR2E3 ag-1, NR2E3 ag-2, PG9 Ab binder)
CCOC(=O)c1cnc(-n2nc(C)cc2C)nc1NC	none
CSc1cc(-c2ccc(Cl)cc2)n(Cc2ccccc2)c(=O)c1C#N	Rev-erbA mod 32 | Rev-erbA confirm inactive
COc1ccc(C)c2sc(=NC(=O)c3cccc(N4C(=O)CCC4=O)c3)n(C)c12	Rev-erbA mod 42.5 | Rev-erbA confirm 23.5
COc1ccc2c(=O)c3c(=O)n(CCc4ccccc4)c(C(C)C)nc3oc2c1	Rev-erbA mod 25 | Rev-erbA confirm inactive
COc1ccc(-c2ccc(-c3noc(C)n3)c(OC)n2)cc1	Rev-erbA mod 26.5 | Rev-erbA confirm inactive
O=c1[nH]c2ccc(Cl)cc2c(-c2ccccc2)c1N1CCN(CCO)CC1	none
Cc1ccc(-n2c(SCC(=O)Nc3ccc(OCc4ccccc4)cc3)nnc2-c2cnccn2)cc1	none (no result: NR2E3 ag-1, NR2E3 ag-2, PG9 Ab binder)
CCOC(=O)[C@]12CCCCC/C=C\1N(CCc1ccc(Cl)cc1)C(=O)[C@H]2CC(=O)N1CCOCC1	none (no result: NR2E3 ag-1, NR2E3 ag-2, PG9 Ab binder)
CCN1C(=O)C(=CC=CN(C)c2ccccc2)SC1=S	Rev-erbA mod 42 (no result: NR2E3 ag-1) | Rev-erbA confirm 46 | RORg DNA counter inactive
COC(=O)c1cc2c(c3c4cc(C)ccc4n(C(=O)c4ccccc4)c13)C(=O)N(Cc1ccccc1)C2	none (no result: NR2E3 ag-1, NR2E3 ag-2)
C=CCN1C(=O)[C@@H](CC(=O)N2CCOCC2)[C@]2(C(=O)OCC)CCCCC/C=C/12	none (no result: NR2E3 ag-1, NR2E3 ag-2, PG9 Ab binder)
CC(C)NC(=O)/C(C#N)=C/c1ccc(N(C)C)o1	Rev-erbA mod 25 | Rev-erbA confirm inactive
Cc1ccccc1N1C(=O)c2cccc3c(N(C)CCO)ccc(c23)C1=O	Rev-erbA mod 40 | Rev-erbA confirm 38
O=C(CSc1nc(-c2ccco2)cc(C(F)(F)F)n1)NN1CCOCC1	none
CCN1C(=O)/C(=C2/C=Cc3cc(C)ccc3N2CC)N(C)C1=S	none
CC(C)C[C@H](NC(C)(C)C(=O)NC1CCCCC1)C(=O)NCC(c1ccccc1)c1ccccc1	none (no result: NR2E3 ag-1, NR2E3 ag-2, PG9 Ab binder)
O=c1cc(-c2ccccc2Cl)oc2c(NS(=O)(=O)c3ccccc3C(F)(F)F)ccc(O)c12	none
CN1[C@H](Cc2ccccc2)COc2cccc(N3CCCC3)c2S1(=O)=O	none (no result: NR2E3 ag-1, NR2E3 ag-2, PG9 Ab binder)
COc1ccc(CC(=O)Nc2ccc(-c3noc(-c4ccccc4OC)n3)cc2)cc1	Rev-erbA mod 36.3 | Rev-erbA confirm 55.1 | RORg DNA counter inactive
CCCC[C@H]1C2CC(OC(=O)Nc3ccc(C)cc3)C(C2)[C@H]2CCCCN21 (stereo not given in full)	none (no result: NR2E3 ag-1, NR2E3 ag-2, PG9 Ab binder)
Nc1ncn([C@@H]2O[C@H](CO)[C@H](O)C2O)c(=O)n1 (stereo not given in full)	none (no result: NR2E3 ag-1, NR2E3 ag-2, PG9 Ab binder)
NNC(=O)CSc1c(-c2ccccc2)c2cc(Cl)ccc2[nH]c1=O	none (no result: NR2E3 ag-1)

Compound activity from PubChem.
